Assay results as given in ChEMBL document CHEMBL4477254, “Synthesis and biological evaluation of some novel triazole hybrids of curcumin mimics and their selective anticancer activity against breast and prostate cancer cell lines” (Bioorg Med Chem Lett, 2016).
In brackets after ≈: the same amount, converted by molar mass. Activity calls are given as the source filed them. The rule behind the calls is not given here.

Tests used:
[1] = tested on: PC-3; assay: Cytotoxicity against human PC3 cells assessed as decrease in cell viability after 24 hrs by MTT assay; type: functional, cell-based; details: PC-3, 24 h
Method in brief: (§1)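 Cell viability by MTT after 24 h compound exposure; curcumin as standard. IC50 in µM from three independent experiments, expressed as mean ± SE.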

[2] = tested on: HEK293; assay: Cytotoxicity against human HEK293 cells assessed as decrease in cell viability after 24 hrs by MTT assay; type: cell-based; details: HEK293, 24 h; method in brief: as §1
[3] = tested on: MCF7; assay: Cytotoxicity against human MCF7 cells assessed as decrease in cell viability after 24 hrs by MTT assay; type: functional, cell-based; details: MCF7, 24 h; method in brief: as §1
[4] = Stability of the compound in simulated gastric fluid assessed as compound remaining after 1 hr at 37 degC by UPLC analysis; type: ADME; details: read-out: Stability
[5] = Stability of the compound in simulated intestinal fluid assessed as compound remaining after 2 hrs at 37 degC by UPLC analysis; type: ADME; details: read-out: Stability
[6] = target: T1, Serine/threonine-protein kinase AKT (Homo sapiens) (UniProt P31751+Q9Y243+P31749); assay: Inhibition of Akt phosphorylation at […] in human MCF7 cells at 9 uM after 24 hrs by Western blot analysis; type: cell-based
Method in brief: (§2)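 Protein expression was analysed by Western blotting of cells harvested after 24 h compound treatment.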

[7] = tested on: DU-145; assay: Cytotoxicity against human DU145 cells assessed as decrease in cell viability after 24 hrs by MTT assay; type: functional, cell-based; details: DU-145, 24 h; method in brief: as §1
[8] = tested on: MCF7; assay: Decrease in PCNA levels in human MCF7 cells at 3 to 9 uM after 24 hrs by Western blot analysis; type: functional, cell-based
Method in brief: (§3)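 MCF-7 or PC-3 cells treated with compound for 24 h, harvested; PCNA, Bax and Bcl-2 protein expression checked by Western blotting.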

[9] = tested on: 4T1; assay: Potency index, ratio of curcumin IC50 to compound IC50 in mouse 4T1 cells; type: functional
Method in brief: (§4)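 IC50 came from an MTT viability assay after 24 h compound exposure, with curcumin run as the standard. Values are mean ± SE of three independent experiments. The index is the curcumin IC50 divided by the compound IC50 in the same cell line.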

[10] = Stability in rat plasma assessed as compound remaining after 2 hrs at 37 degC by UPLC analysis; type: ADME, cell-free; details: read-out: Stability
Method in brief: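 Compound was incubated in plasma, and the percentage remaining intact was calculated at time points up to 2 h.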

[11] = tested on: DU-145; assay: Potency index, ratio of curcumin IC50 to compound IC50 in human DU145 cells; type: functional; method in brief: as §4
[12] = tested on: MCF7; assay: Cell cycle arrest in human MCF7 cells assessed as accumulation at G0/G1 phase at 6 uM after 24 hrs by propidium iodide staining based flow cytometry (reference value: 45.67%); type: functional
Method in brief: (§5)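 Cells treated 24 h with test compound, MCF-7 at various concentrations and PC-3 at various concentrations; cells harvested, stained with propidium iodide and acquired by flow cytometry for cell cycle phase distribution.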

[13] = tested on: MDA-MB-231; assay: Cytotoxicity against human MDA-MB-231 cells assessed as decrease in cell viability after 24 hrs by MTT assay; type: functional, cell-based; details: MDA-MB-231, 24 h; method in brief: as §1
[14] = tested on: MCF7; assay: Induction of apoptosis in human MCF7 cells assessed as necrotic cells at 6 uM after 24 hrs by annexin V-FITC/propidium iodide staining based flow cytometry (reference value: 4.76%); type: functional
Method in brief: (§6)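 Apoptosis by Annexin V-FITC/PI dual staining: MCF-7 cells treated 24 h at 3, 6 and 9 µM, then harvested, stained and acquired by flow cytometry; early apoptotic = AnnexinV+/PI−, live = AnnexinV−/PI−, necrotic = AnnexinV−/PI+.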

[15] = Intrinsic clearance in liver microsomes (unknown origin) assessed per mg of protein at 5 ug/ml in presence of NADPH by UPLC analysis; type: ADME, Microsome
[16] = tested on: MCF7; assay: Induction of apoptosis in human MCF7 cells assessed as early apoptotic cells at 6 uM after 24 hrs by annexin V-FITC/propidium iodide staining based flow cytometry (reference value: 7.36%); type: functional; method in brief: as §6
[17] = Solubility of the compound in distilled water after 24 hrs by HPLC based shake flask method; type: physicochemical
[18] = tested on: MCF7; assay: Cell cycle arrest in human MCF7 cells assessed as accumulation at G2/M phase at 9 uM after 24 hrs by propidium iodide staining based flow cytometry (reference value: 20.30%); type: functional; method in brief: as §5
[19] = tested on: MCF7; assay: Increase in Bax expression in human MCF7 cells at 3 to 9 uM after 24 hrs by Western blot analysis; type: functional, cell-based; method in brief: as §3
[20] = tested on: MCF7; assay: Cell cycle arrest in human MCF7 cells assessed as accumulation at S phase at 6 uM after 24 hrs by propidium iodide staining based flow cytometry (reference value: 34.03%); type: functional; method in brief: as §5
[21] = tested on: MCF7; assay: Cell cycle arrest in human MCF7 cells assessed as decrease in cells at G0/G1 phase after 24 hrs by propidium iodide staining based flow cytometry; type: functional; method in brief: as §5
[22] = tested on: MDA-MB-231; assay: Potency index, ratio of curcumin IC50 to compound IC50 in human MDA-MB-231 cells; type: functional; method in brief: as §4
[23] = tested on: PC-3; assay: Potency index, ratio of curcumin IC50 to compound IC50 in human PC3 cells; type: functional; method in brief: as §4
[24] = tested on: 4T1; assay: Cytotoxicity against mouse 4T1 cells assessed as decrease in cell viability after 24 hrs by MTT assay; type: functional, cell-based; details: 4T1, 24 h; method in brief: as §1
[25] = Protein binding in rat plasma at 8 ug/ml after 15 mins by UPLC based charcoal adsorption method; type: ADME, cell-free; details: read-out: PPB (converted)
[26] = tested on: PC-3; assay: Induction of apoptosis in human PC3 cells assessed as decrease in live cells after 24 hrs by annexin V-FITC/propidium iodide staining based flow cytometry; type: functional, cell-based
Method in brief: (§7)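 MCF-7 cells exposed to 3, 6 or 9 μM and PC-3 cells to 4.8 or 8.8 μM for 24 h, then harvested and dual-stained with Annexin V-FITC/PI and read by flow cytometry. Gates: live AnnexinV⁻/PI⁻, early apoptotic AnnexinV⁺/PI⁻, necrotic AnnexinV⁻/PI⁺.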

[27] = tested on: PC-3; assay: Induction of apoptosis in human PC3 cells assessed as viable cells at 8.8 uM after 24 hrs by annexin V-FITC/propidium iodide staining based flow cytometry (reference value: 92.24%); type: functional; details: PC-3, 24 h, read-out: Activity; method in brief: as §7
[28] = tested on: PC-3; assay: Induction of mitochondrial membrane depolarization in human PC3 cells at 8.8 uM after 24 hrs by JC-1 staining based flow cytometry (reference value: 4.51%); type: functional
[29] = tested on: PC-3; assay: Induction of apoptosis in human PC3 cells assessed as early apoptotic cells at 4.8 uM after 24 hrs by annexin V-FITC/propidium iodide staining based flow cytometry (reference value: 4.44%); type: functional; method in brief: as §7
[30] = Intrinsic clearance in liver microsomes (unknown origin) assessed per mg of protein at 8 ug/ml in presence of NADPH by UPLC analysis; type: ADME, Microsome
[31] = tested on: PC-3; assay: Induction of morphological changes in human PC3 cells assessed as decrease in cell number at 2.4 to 8.8 uM after 24 hrs by phase contrast microscopy; type: functional, cell-based
Method in brief: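 Cells were exposed to a range of concentrations for 24 h. Cell number and morphology, including detachment from the surface, were assessed by phase-contrast microscopy at 10X magnification.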

[32] = tested on: PC-3; assay: Induction of apoptosis in human PC3 cells assessed as viable cells at 4.8 uM after 24 hrs by annexin V-FITC/propidium iodide staining based flow cytometry (reference value: 92.24%); type: functional; details: PC-3, 24 h, read-out: Activity; method in brief: as §7
[33] = target: T1, Serine/threonine-protein kinase AKT (Homo sapiens); assay: Inhibition of Akt phosphorylation at […] in human PC3 cells at 8.8 uM after 24 hrs by Western blot analysis; type: cell-based; method in brief: as §2

T1 sequence (P31749 whole entry, looked up): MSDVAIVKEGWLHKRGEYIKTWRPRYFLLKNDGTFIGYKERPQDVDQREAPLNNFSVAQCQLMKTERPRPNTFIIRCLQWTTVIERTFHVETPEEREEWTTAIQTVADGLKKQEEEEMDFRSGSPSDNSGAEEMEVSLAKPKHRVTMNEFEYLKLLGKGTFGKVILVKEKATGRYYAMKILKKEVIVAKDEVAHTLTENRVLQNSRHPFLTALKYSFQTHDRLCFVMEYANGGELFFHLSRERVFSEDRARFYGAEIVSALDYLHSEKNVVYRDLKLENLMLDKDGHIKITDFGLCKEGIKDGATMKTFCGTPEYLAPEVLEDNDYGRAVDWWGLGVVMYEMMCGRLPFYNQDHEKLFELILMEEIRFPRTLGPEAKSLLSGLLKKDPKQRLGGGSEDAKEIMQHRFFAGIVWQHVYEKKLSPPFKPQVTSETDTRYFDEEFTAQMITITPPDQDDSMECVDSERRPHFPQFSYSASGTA
T1 sequence (P31751 whole entry, looked up): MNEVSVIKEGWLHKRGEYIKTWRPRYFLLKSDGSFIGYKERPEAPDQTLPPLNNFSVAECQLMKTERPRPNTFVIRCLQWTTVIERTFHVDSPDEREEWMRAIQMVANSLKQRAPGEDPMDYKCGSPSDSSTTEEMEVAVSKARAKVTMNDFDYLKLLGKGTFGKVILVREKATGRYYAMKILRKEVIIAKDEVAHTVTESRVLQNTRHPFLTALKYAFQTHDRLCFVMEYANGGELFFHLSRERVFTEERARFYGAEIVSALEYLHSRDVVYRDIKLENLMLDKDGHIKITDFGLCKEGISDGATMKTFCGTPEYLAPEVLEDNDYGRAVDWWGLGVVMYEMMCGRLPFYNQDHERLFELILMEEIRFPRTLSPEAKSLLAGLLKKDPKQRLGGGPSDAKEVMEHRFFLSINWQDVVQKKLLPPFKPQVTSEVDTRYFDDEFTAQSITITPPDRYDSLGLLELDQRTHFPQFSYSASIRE
T1 sequence (Q9Y243 whole entry, looked up): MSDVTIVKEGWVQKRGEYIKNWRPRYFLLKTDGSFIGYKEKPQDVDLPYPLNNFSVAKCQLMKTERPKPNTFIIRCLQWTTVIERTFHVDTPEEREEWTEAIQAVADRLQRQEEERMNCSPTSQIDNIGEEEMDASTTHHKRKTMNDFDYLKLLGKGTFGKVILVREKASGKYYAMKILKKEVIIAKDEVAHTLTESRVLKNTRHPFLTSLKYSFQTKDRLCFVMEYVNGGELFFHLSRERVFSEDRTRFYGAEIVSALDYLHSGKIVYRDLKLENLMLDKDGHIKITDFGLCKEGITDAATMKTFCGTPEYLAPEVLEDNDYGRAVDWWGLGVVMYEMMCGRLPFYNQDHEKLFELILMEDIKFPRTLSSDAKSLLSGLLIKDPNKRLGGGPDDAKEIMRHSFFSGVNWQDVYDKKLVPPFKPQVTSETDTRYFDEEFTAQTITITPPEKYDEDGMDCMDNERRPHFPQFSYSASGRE

remaining at 1 h [4] [%] | remaining at 2 h [5] [%] | remaining at 2 h [10] [%] | solubility thermodynamic at 24 h [17] [µg/mL] | fraction unbound at 0.25 h, 8 ug/ml [25] | Structure (SMILES) | IC50 [1] [µM] | IC50 [2] [µM] | IC50 [3] [µM] | IC50 [7] [µM] | Ratio IC50 [9] | Ratio IC50 [11] | IC50 [13] [µM] | Ratio IC50 [22] | Ratio IC50 [23] | IC50 [24] [µM] | other results
85 | 65 | 96 | 2.08 (≈ 4.16 µM) | 0.188 | O=C1/C(=C/c2ccccc2F)CN(Cc2cn(Cc3ccc(F)cc3)nn2)C/C1=C\c1ccccc1F | 19.4 | 46 | 6 | 8.7 | <=9.3 | ≤ 9.5 | 10 | <=8.3 | <=5.7 | 6.4 | inhibition [6]: 100%; Activity [8]: Active; Activity [12]: 11.97%; Activity [14]: 4.28%; CLint [15]: 176 µL/min/mg; Activity [16]: 30.56%; Activity [18]: 35.11%; Activity [19]: Active; Activity [20]: 44.43%; Activity [21]: Dose-dependent effect
92 | 30 | 90 | 1.12 (≈ 2.27 µM) | 0.0301 | Cc1ccc(/C=C2\CN(Cc3cn(Cc4ccccc4F)nn3)C/C(=C\c3ccc(C)cc3)C2=O)cc1 | 8.8 | > 100 | 28.7 | 9.5 | <=9.3 | ≤ 9.5 | 10 | <=8.3 | <=5.7 | 18 | Activity [26]: Dose-dependent effect; viability at 8.8 µM [27]: 80.8%; Activity [28]: 32.02%; Activity [29]: 13.02%; CLint [30]: 87 µL/min/mg; Activity [31]: Active; viability at 4.8 µM [32]: 85.3%; inhibition [33]: 100%
